Experiments:
[1] = biological target: T1, Polyunsaturated fatty acid 5-lipoxygenase (Homo sapiens, UniProt P09917); experiment: Inhibition of 5-LO in human polymorphonuclear leukocytes preincubated for 10 mins followed by addition of arachidonic acid as substrate measured after 10 mins by HPLC method; type: cell-based
T1 sequence (P09917 whole entry): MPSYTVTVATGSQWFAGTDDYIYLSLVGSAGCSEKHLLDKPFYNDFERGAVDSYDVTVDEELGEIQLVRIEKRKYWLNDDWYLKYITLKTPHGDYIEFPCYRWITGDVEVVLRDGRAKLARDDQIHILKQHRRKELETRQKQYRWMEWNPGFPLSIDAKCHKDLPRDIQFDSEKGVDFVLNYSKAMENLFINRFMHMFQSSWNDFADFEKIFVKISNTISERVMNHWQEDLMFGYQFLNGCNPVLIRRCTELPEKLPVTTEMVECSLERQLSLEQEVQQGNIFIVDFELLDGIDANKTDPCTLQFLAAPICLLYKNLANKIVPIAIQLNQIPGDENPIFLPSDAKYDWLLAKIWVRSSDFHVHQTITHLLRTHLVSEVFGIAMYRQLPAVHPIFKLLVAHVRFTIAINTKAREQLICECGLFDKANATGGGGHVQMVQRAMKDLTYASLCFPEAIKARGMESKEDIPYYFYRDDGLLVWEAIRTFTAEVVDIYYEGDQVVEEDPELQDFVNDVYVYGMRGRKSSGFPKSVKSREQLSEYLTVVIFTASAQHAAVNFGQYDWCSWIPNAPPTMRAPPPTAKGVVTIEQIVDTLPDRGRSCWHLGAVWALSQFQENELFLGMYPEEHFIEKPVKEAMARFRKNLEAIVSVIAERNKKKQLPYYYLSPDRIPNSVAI

[2] = biological target: T2, Prostaglandin E synthase (Homo sapiens) (UniProt O14684); experiment: Inhibition of mPGES-1 in microsomes of IL1-beta induced human A549 cells assessed as PGE2 formation by measuring enzyme residual activity at 10 uM preincubated for 15 mins followed by addition of PGH2 as substrate measured after 1 min by RP-HPLC method relative to control
T2 sequence (whole entry): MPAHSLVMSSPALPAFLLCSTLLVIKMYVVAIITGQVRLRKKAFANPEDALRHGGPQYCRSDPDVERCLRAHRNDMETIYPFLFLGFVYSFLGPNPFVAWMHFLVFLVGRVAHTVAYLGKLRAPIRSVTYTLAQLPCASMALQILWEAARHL
In short: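 Microsomes from A549 cells stimulated with IL-1β (1 ng/mL) for 48 h, diluted in 0.1 M potassium phosphate pH 7.4 with 2.5 mM glutathione. Compound or vehicle added for 15 min at 4 °C, then 20 μM PGH2 for 1 min at 4 °C. Stopped with FeCl2/citric acid containing 11β-PGE2. PGE2 measured by solid-phase extraction and RP-HPLC. Residual activity as % of control, mean ± SEM, 3–4 experiments.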

[3] = biological target: T1, Polyunsaturated fatty acid 5-lipoxygenase; experiment: Inhibition of recombinant human 5-LO expressed in Escherichia coli MV1190 cells preincubated for 10 mins followed by addition of arachidonic acid as substrate measured after 10 mins by RP-HPLC method
In short: (§1)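 Recombinant human 5-LO expressed at 27 °C in E. coli MV1190 and partially purified from the 40000g supernatant on ATP-agarose. Enzyme taken up in PBS with 1 mM EDTA plus 1 mM ATP and preincubated with compound on ice 10 min. After 30 s at 37 °C, 2 mM CaCl2 and 20 μM AA added for 10 min. Stopped with methanol, products measured by RP-HPLC. Mean ± SEM, 3–4 experiments.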

[4] = biological target: T3, Polyunsaturated fatty acid 5-lipoxygenase (Homo sapiens) (UniProt P09917); experiment: Inhibition of 5-LO in human polymorphonuclear leukocytes assessed as residual activity at 10 uM preincubated for 10 mins followed by addition of arachidonic acid as substrate measured after 10 mins by HPLC method relative to control; type: cell-based
T3 sequence (whole entry): T1 sequence (P09917 whole entry)

[5] = biological target: T3, Polyunsaturated fatty acid 5-lipoxygenase (Homo sapiens); experiment: Inhibition of recombinant human 5-LO expressed in Escherichia coli MV1190 cells assessed as residual activity preincubated for 10 mins followed by addition of arachidonic acid as substrate measured after 10 mins by RP-HPLC method relative to control; in short: as §1

Row | Compound | IC50 ([1]; read-out: IC50) [µM] | Activity [2] [%] | IC50 ([3]; read-out: IC50) [µM] | IC50 [1] | IC50 [3] | Activity [4] [%] | Activity [5] [%]
1 | COc1cc(O)c(CC=C(C)C)c(O)c1C(=O)/C=C/c1ccc(O)cc1 [XANTHOHUMOL] | 2.9 | 32.3 | 2.1 |  |  |  | 
2 | CC(C)=CCc1c(O)cc(O)c(-c2c(O)cc(O)c(CC=C(C)C)c2O)c1O |  | 40.2 |  | Not Active | Not Active |  | 
3 | CC(C)=CCC1=C(O)[C@](O)(CC=C(C)C)C(=O)C(C(=O)CC(C)C)=C1O | > 10 | 49.7 | 9.3 |  |  | 63.1 | 
4 | CC(C)=CCc1c(O)cc(O)c2c1O[C@H](c1ccc(O)cc1)CC2=O | > 10 | 56.5 | > 10 |  |  | 87.5 | 66.7

Continued, values first:

Row | IC50 ([1]; read-out: IC50) [µM] | Activity [2] [%] | IC50 ([3]; read-out: IC50) [µM] | IC50 [1] | IC50 [3] | Activity [4] [%] | Activity [5] [%] | Compound
5 |  | 52.7 | > 10 | Not Active |  |  | 90.8 | CC(C)=CCC1=C2O[C@@H](C(C)(C)O)C[C@@]2(O)C(=O)C(C(=O)CC(C)C)=C1O
6 | > 10 | 35.3 | > 10 |  |  | 56.8 | 58 | COc1cc2c(c(O)c1C(=O)/C=C/c1ccc(O)cc1)C=CC(C)(C)O2 [XANTHOHUMOL C]
7 | > 10 | 32.8 | 5.9 |  |  | 57.5 |  | CC(C)=CCC1(O)C(=O)C(CC=C(C)C)(CC=C(C)C)C(=O)C(C(=O)C(C)C)=C1O (stereo not drawn)
